Most compounds without a hit are left out; they make up all but 3.5% or so of the library.
NF-kB neuron act – raises NF-kB expression in human neuronal cells. 1.6% of 190,000 active. AID 1239. NF-kB reporter expression; hits give high values. fold change at 12.5 µM; in the data active = fold change above about 3.3
FLuc stim CS – affects firefly luciferase, flagging false hits in luciferase stimulation screens; 200,000 tested, under 10 active; ATPlite luciferase biochemical, luminescence, 10 min; 0 = ATP-free wells, 1 = DMSO control; activation factor at 10 µM; P08659;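 active = luciferase activation factor, scaled between plate controls, of at least 2 with compound at 10 µM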
Target sequence (P08659 whole entry, looked up): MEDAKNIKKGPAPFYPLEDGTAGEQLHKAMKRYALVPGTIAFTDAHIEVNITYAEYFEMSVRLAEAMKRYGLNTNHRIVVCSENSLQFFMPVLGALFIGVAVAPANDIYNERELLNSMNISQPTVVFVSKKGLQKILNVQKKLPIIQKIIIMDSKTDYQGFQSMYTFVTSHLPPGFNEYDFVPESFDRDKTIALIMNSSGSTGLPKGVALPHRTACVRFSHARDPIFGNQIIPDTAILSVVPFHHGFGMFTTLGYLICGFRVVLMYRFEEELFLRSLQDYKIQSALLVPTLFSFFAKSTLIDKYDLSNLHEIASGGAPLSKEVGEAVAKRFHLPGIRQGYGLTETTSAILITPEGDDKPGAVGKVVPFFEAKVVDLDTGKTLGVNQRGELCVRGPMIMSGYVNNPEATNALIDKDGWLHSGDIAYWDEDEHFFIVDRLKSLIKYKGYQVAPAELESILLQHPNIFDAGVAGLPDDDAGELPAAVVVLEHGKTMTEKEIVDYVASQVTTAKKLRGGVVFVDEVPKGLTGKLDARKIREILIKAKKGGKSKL
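Material: luciferase plus luciferin reagent, cell-free. Medium: PBS buffer for ATP. Also added: ATP substrate, dispensed from a 10.24 µM working solution in PBS. Doses: test compounds dosed from 2 mM stocks in 100% DMSO. Incubation: 10 min post-reagent at room temperature. Technique: light output (luminescence). Read-out basis: luminescence gain marking luciferase activators.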
FLuc inh counter – counter-screen for luciferase assay inhibitors: firefly luciferase inhibition | AID 1006 | 1.5% of 200,000 active | ATPLite firefly luciferase biochemical luminescence, 10 min | inhibition, % at 10 µM | P08659;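 active = inhibition above about 50% when tested at 10 µM, limit read from the data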
Pf gametocyte – inhibitors of late stage P. falciparum gametocyte viability; P. falciparum stage V gametocytes, ATP luminescence, 24 h; inhibition, % at 10.9 µM; 0.065% of 150,000 active; AID 743093;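 active = inhibition above the mean plus 3 SD of compounds within the control limits, set per campaign, cut at about 38% in these data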;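 note: 0% = DMSO wells and 100% = medium only without gametocytes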
APP 5'UTR act – activates APP 5'UTR luciferase reporter | 1% of 190,000 active | activation, % at 2 µM | SH-SY5Y APP 5'UTR luciferase reporter, luminescence; zero percent = DMSO vehicle wells;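 active = activation above a set limit, based on mean plus 3 SD of controls, cut at about 140% in these data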
STAT1 activator – increases IFN-gamma driven STAT1 reporter signal | NIH 3T3 STAT1-luciferase reporter, luminescence; 100% = IFN-gamma alone, no compound | activation (% of control), % at 5.5 µM | 2.6% of 200,000 active;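 active = activation above the screen-wide mean activation plus 3 SD, cut at about 130% in these data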;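 note: raw ratio to IFN-gamma control signal so 100% means no change and 0% no light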
* = called active by the depositor; · = no result given.

SMILES	NF-kB neuron act	FLuc stim CS	FLuc inh counter	Pf gametocyte	APP 5'UTR act	STAT1 activator
CC(CNS(=O)(=O)c1ccccc1)Sc1nncn1C (centres undefined)	·	·	·	-9.1	·	·
Clc1ccc(-c2cn3c(n2)CCC3)cc1	3.49*	0.9	9.9	-15.1	115.2	120.6
O=C(CN1C(=O)C2C3CC(C(Br)C3Br)C2C1=O)Nc1ccc(C(=O)O)cc1 (centres undefined)	·	·	·	4.7	·	·
O=C(Nc1ccc(N2CCOCC2)cc1)c1cc2ccccc2o1	2.51	0.6	41.4	·	90.6	170.8*
Fc1ccc(-c2cnc(-c3cccs3)o2)cc1	1.83	0.7	34.9	8.5	69.5	142.1*
O=C(NCCc1ccccc1)c1ccc2nccnc2c1	1.07	0.2	77.0*	·	74.8	80.6
COc1ccc2oc(=O)cc(C)c2c1	1.25	1	-2.8	11.9	-1.2	96.0
c1cncc(CSc2ccc(-c3cccnc3)nn2)c1	1.29	0.9	8.2	4.3	-4.8	100.9
COc1cc(N=CC2=C(O)c3ccccc3C2=O)cc(OC)c1	1.26	1	-2.5	22.9	24.6	147.7*
CCCCNC(=O)c1cc(-c2ccc(OC)c(OC)c2)on1	1.44	1	-2.9	·	-6.1	103.4
O=C1c2ccccc2C(=O)N1CC1c2ccccc2CCN1C(=O)CN1CCOCC1 (centres undefined)	1.27	1.1	-7.3	-13.7	6.4	94.2
Cc1nc2cc(NC(=O)CCS(=O)(=O)c3ccccc3)ccc2s1	3.19	0.8	19.2	·	134.8	150.2*
O=c1c(-c2ccccc2)n[nH]c2ccccc12	3.43*	0.5	49.6	2.4	111.6	124.4
O=C(Nc1ccc2nc(-c3cccnc3)[nH]c2c1)C12CC3CC(CC(C3)C1)C2	0.51	0.7	29.0	-17.1	-0.3	104.1
CCOC(=O)C(C(=O)N(C)Cc1ccccc1)C1CCCCC1 (centres undefined)	·	·	·	-3.9	·	·
c1ccc(SCc2nc(-c3ccncc3)no2)cc1	1.92	0.9	6.9	10.5	11.5	128.7*
O=C(O)CCCNc1cc(N2CCC3(CC2)OCCO3)c2noc3c2c1C(=O)c1ccccc1-3	0.44	0.7	28.0	·	89.9	142.6*
O=C(O)COc1ccccc1/C=N/NC(=O)CSc1nnc(SCc2ccccc2)s1	·	·	·	-8.7	·	·
COc1ccc(/C=N/NC(=O)CNC(=O)COc2ccccc2)cc1	1.26	1	0.2	·	-25.9	95.6
COc1nc(-c2ccccc2)nnc1-c1ccccc1	6.17*	0.6	35.2	5.7	179.9*	155.6*
COc1ccc(NC(=O)c2cc(-c3ccccc3)on2)cc1	·	·	·	3.6	·	·
N/C(=N\OC(=O)CCC1CCCC1)c1cccnc1	1.49	0.3	73.8*	-7.8	10.0	100.4
Cc1ccccc1OCCNC(=O)c1ccc2ccccc2n1	1.4	1	3.8	·	146.3*	140.9*
CCC1(c2ccccc2)ON(c2c(Br)cccc2Br)C1=O (centres undefined)	·	·	·	16.5	·	·
Cc1ccccc1NC(=O)c1cc2ccccn2n1	·	·	·	-1.7	·	·
SMILES	NF-kB neuron act	FLuc stim CS	FLuc inh counter	Pf gametocyte	APP 5'UTR act	STAT1 activator
O=C(NC1CCCC1)c1n[nH]c2ccccc12	1.28	0.8	18.5	-8.1	69.1	137.7*
ClC(Cl)(c1nnnn1-c1ccccc1)c1nnnn1-c1ccccc1	2.04	1	0.8	·	-43.8	95.3
O=C(NCCc1ccccc1)C(=Cc1ccc(C(=O)O)cc1)C(=O)NCCc1ccccc1	1.02	1	-4.3	-18.8	-0.3	95.2
O=C(O)CCn1c(-c2ccccn2)nc2ccccc21	·	·	·	4.2	·	·
O=S1(=O)N=C(Nc2ccc(N3CCOCC3)c(Cl)c2)c2ccccc21	1.5	0.8	20.5	-1.0	27.4	145.5*
Cc1nc(Cl)sc1C(=O)Nc1cccc(Cl)c1	·	·	·	1.8	·	·
C/C(CCC(C)C)=N\NC(=S)NCc1ccccc1	1.13	1	-3.7	-9.1	-16.9	98.7
CCNc1nc(NCC)nc(Oc2ccc(OCc3ccccc3)nn2)n1	0.99	1	-4.8	·	21.5	82.5
O=C(Nc1ccc(CN2CCOCC2)cc1)c1cc2ccccc2o1	2.87	0.4	60.3*	·	168.5*	133.5*
COc1cccc(C(=O)/C=C/Nc2cc(C)ccc2O)c1	25.4*	0.4	61.6*	-16.2	1.8	133.9*
CCc1ccc(OCC(=O)N/N=C(\C)c2ccc(-n3ccnc3)cc2)cc1	1.12	0.3	72.3*	25.0	8.8	103.7
CCN(CC)c1ncc(C)c(=O)[nH]1	1.11	0.8	18.4	9.3	8.5	100.4
COc1cc(/C=N/N2CCOCC2)ccc1OCc1ccc(Cl)cc1	2.74	1	4.6	-3.3	143.5*	139.8*
CCC(C)c1nc2c(c(N3CCC3=O)c1-c1ccccc1)CCCC2 (centres undefined)	·	·	·	21.5	·	·
O=C(/C=C\Nc1ccc2c(c1)OCO2)c1ccc2c(c1)OCO2	8.02*	0.1	89.3*	-12.6	197.2*	51.2
COc1ccc(C(=O)NCCn2ccc3ccccc32)cc1	4.05*	0.9	7.1	·	90.8	115.5
O=C(O)C1CCCCC1C(=O)Nc1cccc2ccccc12 (centres undefined)	1.19	1.1	-6.2	-6.3	4.8	142.7*
O=C(/C=C\Nc1ccc2c(c1)OCO2)c1ccccn1	1.3	0	95.2*	·	120.4	20.6
O=C(c1ccc(Cl)cc1)C1CCN(C(=O)c2ccccc2F)CC1	·	·	·	7.9	·	·
CC(C)=CC(=O)Nc1nnc(C(C)C)s1	2.71	1	-2.6	·	99.8	144.7*
N/C(=N\OC(=O)c1ccc(Br)o1)c1cccnc1	1.7	0.6	39.3	-2.8	36.5	130.7*
Oc1ccccc1C1Nc2cccc3cccc(c23)N1	0.86	0.4	64.3*	-44.8	10.5	99.0
COc1ccc(OCC(=O)N/N=C(\C)c2ccc(OC)cc2)cc1	0.95	0.9	12.5	-12.7	7.7	97.5
Cc1ccc[n+](C(C)C(=O)Nc2ccc(C)c(C)c2)c1 (centres undefined)	·	·	·	-6.9	·	·
CCNC(=S)Nc1sc2c(c1C#N)CCC(C)C2 (centres undefined)	·	·	·	-20.4	·	·
SMILES	NF-kB neuron act	FLuc stim CS	FLuc inh counter	Pf gametocyte	APP 5'UTR act	STAT1 activator
Cc1ccc2nc(-c3ccc(NC(=O)CSc4nccc(=O)[nH]4)cc3)sc2c1	1.89	0.6	37.5	15.7	143.8*	134.5*
O=C(OCc1nc2ccccc2s1)c1cccs1	1.23	0.7	29.7	1.9	-7.0	136.9*
Cc1ccc(C(=O)NC2CCN(CC(=O)Nc3cccc([N+](=O)[O-])c3)CC2)cc1	1.13	0.9	6.2	-1.1	-11.4	100.7
Cc1cccc(S(=O)(=O)Nc2ccc(-c3nc4ccc(C)cc4s3)cc2)c1	2.14	0.8	19.5	15.3	163.1*	147.2*
O=C(Nc1ccc(N2CCCC2)c(Cl)c1)c1cccs1	7.43*	0.3	66.0*	-8.7	234.6*	142.1*
COc1ccc(/C(N)=N/OC(=O)CCc2ccccc2)cc1OC	1.08	1	-1.6	-7.1	-8.7	125.3

High-throughput results as filed in PubChem BioAssay.
